Laboratory results from PubChem BioAssay AID504818 (Southern Research Specialized Biocontainment Screening …, 2011).
“And” between values parts separate entries of the source, which are not always exact repeats. Equal entries are not always repeated. The source made the active and inactive calls.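 How the source made its calls: active means any dose giving under 70% viability, per first replicate; inactive means the rest.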

System: not listed separately
Experiment: HEp-2 cell cytotoxicity, SAR follow-up, cytotoxicity control for RSV inhibitor project, synthesized compounds, set 8 (AID 504818)
Conditions: HEp-2 viability, ATP luminescence; at 50 µM (top of the series)
In short: (§1)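 Material: Uninfected HEp-2 human cells, ATP-based viability | Buffer or medium: DMEM/F12 growth medium supplemented with heat-inactivated FBS | Benchmarks: Cell-only wells as 100% reference | Dosing: Eight 1:2 steps, 0.39–50 µM, 0.5% DMSO | Signal: ATP luminescence (CellTiter-Glo) | Evaluation: % viability and CC50 (0–100 bounded fit) | Times: 6 d compound exposure, 37 °C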

SMILES | viability
COc1ccc(C)cc1NC(=O)[C@@H]1CCCN1S(=O)(=O)c1cccc2cccnc12 | 82% (inactive)
Cc1ccc(NC(=O)C2CCCN2S(C)(=O)=O)c(C)c1 (stereo unspecified) | 96.3% (inactive)
Cc1ccc(NC(=O)C(C)NS(=O)(=O)c2cccc3cccnc23)c(C)c1 (stereo unspecified) | 77.7% (inactive)
Cc1ncccc1NC(=O)[C@@H]1CCCN1S(=O)(=O)c1cccc2cccnc12 | 72.6% (inactive)

System: HEp-2 viability, ATP luminescence
Experiment: as above
Conditions: not given
In short: as §1

SMILES | CC50
Cc1ccc(C)c(NC(=O)[C@@H]2CCCN2S(=O)(=O)c2cccc3cccnc23)c1 | 36.2 µM and 32.9 µM
Cc1ccc(C(C)(C)C)cc1NC(=O)[C@@H]1CCCN1S(=O)(=O)c1cccc2cccnc12 | 6.2 µM
CC(C)c1ccccc1NC(=O)[C@@H]1CCCN1S(=O)(=O)c1cccc2cccnc12 | 30.1 µM
Cc1ccc(C(F)(F)F)cc1NC(=O)[C@@H]1CCCN1S(=O)(=O)c1cccc2cccnc12 | 3.7 µM
Cc1ccc(NC(=O)[C@@H]2CCCN2S(=O)(=O)c2cccc3cccnc23)c(C)c1 | 33 µM
Cc1cccc(NC(=O)[C@@H]2CCCN2S(=O)(=O)c2cccc3cccnc23)c1C | 49.5 µM
Cc1ccc(F)cc1NC(=O)[C@@H]1CCCN1S(=O)(=O)c1cccc2cccnc12 | 22.5 µM
Cc1ccc(NC(=O)[C@H]2CCCN2S(=O)(=O)c2cccc3cccnc23)c(C)c1 | 40.9 µM
Cc1ccc(Cl)cc1NC(=O)[C@@H]1CCCN1S(=O)(=O)c1cccc2cccnc12 | 9.25 µM
Cc1ccc(C(C)C)cc1NC(=O)[C@@H]1CCCN1S(=O)(=O)c1cccc2cccnc12 | 10.6 µM
COCCCNC(=O)c1ccc(Cn2c(=O)c3ccccc3n(C)c2=O)cc1 | 15 µM
Cc1cc(C)cc(NC(=O)[C@@H]2CCCN2S(=O)(=O)c2cccc3cccnc23)c1 | 32.2 µM
Cc1ccc(NC(=O)C2CCCN2S(=O)(=O)c2cccc3ccccc23)c(C)c1 (stereo unspecified) | 18.4 µM
Cc1ccc(NC(=O)C2CCCN2S(=O)(=O)c2cccc3cccnc23)c(C)c1 (stereo unspecified) | 33.4 µM
COCCCNC(=O)c1ccc(Cn2c(=O)c3ccc(Br)cc3n(Cc3ccc(C)cc3)c2=O)cc1 | 39 µM
COCCCNC(=O)c1ccc(Cn2c(=O)c3ccccc3n(Cc3cc(C)on3)c2=O)cc1 | 7 µM
Cc1cccc(NC(=O)[C@@H]2CCCN2S(=O)(=O)c2cccc3cccnc23)c1 | 20.8 µM
Cc1ccc(Cl)c(NC(=O)[C@@H]2CCCN2S(=O)(=O)c2cccc3cccnc23)c1 | 13.6 µM
O=C(Nc1ccccc1)[C@@H]1CCCN1S(=O)(=O)c1cccc2cccnc12 | 38.4 µM
Cc1ccc(NC(=O)[C@@H]2CCCN2S(=O)(=O)c2cccc3cccnc23)cc1 | 33.1 µM
Cc1ccc(Cn2c(=O)n(Cc3ccc(C(=O)NC(C)(C)C)cc3)c(=O)c3ccccc32)cc1 | 10.2 µM
CCCn1c(=O)n(Cc2ccc(C(=O)NCCCOC)cc2)c(=O)c2ccccc21 | 22.8 µM
